Laboratory results reported in ChEMBL document CHEMBL5712893, “Multiple Histone Lysine Methyltransferases Are Required for the Establishment and Maintenance of HIV-1 Latency” (2017).
The source made the active and inactive calls. The rule behind the calls is not given here.

Assays:
[1] = tested on: Human immunodeficiency virus 1; experiment: Reactivation of quiescent HIV-1 infected in human Th17 cells stimulated by IL-15 treated at 100 nM for 72 hrs followed by viral infection replenishment of drug medium every 72 hrs for 26 days by FACS analysis relative to control; assay type: functional
How it was run: (§1)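 Th17 cells exposed to inhibitor (100 nM) for 72 h, then infected with HIV-1. Infected cells kept under low-cytokine conditions to enter quiescence, with drug replenished every 72 h. On day 26, cells washed free of drug and induced with CD3/CD28 beads, IL-15 (50 ng/ml) or ConA (5 µg/ml). Nef and pSer175-CDK9 read by FACS; DMSO-pretreated control.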

[2] = tested on: Human immunodeficiency virus 1; experiment: Reactivation of HIV-1 latent proviruses in Th17 resting memory T cells after PRC2 KD infected with vesicular stomatitis virus G-pseudotyped HIV-1 at 10 nM by FACS analysis; assay type: functional
How it was run: (§2)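 Naive CD4+ T cells from healthy-donor PBMCs were activated with CD3/CD28 beads, polarized to Th17, and infected with VSV-G-pseudotyped Nef+ HIV-1 expressing CD8a-d2EGFP. Infected cells were CD8a-selected and made quiescent for 2 weeks in IL-2 (15 IU/ml) plus IL-23 ([…]). Cells were then exposed to compound for 96 h. Nef and pSer175-CDK9 were read by FACS, and viability by propidium iodide.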

[3] = tested on: Human immunodeficiency virus 1; experiment: Reactivation of latent proviruses in human Th17 cells infected with HIV-1 assessed as Nef and pSer175-CDK9 levels at 100 nM after 72 hrs by FACS analysis; assay type: functional; how it was run: as §1
[4] = tested on: Human immunodeficiency virus 1; experiment: Reactivation of HIV-1 latent proviruses in Th17 resting memory T cells by measuring pSer175 CDK9 level treated at 10 nM for 96 hrs by FACS analysis (reference value: 0.76%); assay type: functional
[5] = tested on: Human immunodeficiency virus 1; experiment: Reactivation of HIV-1 latent proviruses in Th17 resting memory T cells by measuring pSer175 CDK9 level treated at 100 nM for 96 hrs by FACS analysis (reference value: 0.76%); assay type: functional; how it was run: as §2
[6] = tested on: Human immunodeficiency virus 1; experiment: Reactivation of HIV-1 latent proviruses in Th17 resting memory T cells by measuring pSer175 CDK9 level treated at 1 uM for 96 hrs by FACS analysis (reference value: 0.76%); assay type: functional; how it was run: as §2
[7] = tested on: Human immunodeficiency virus 1; experiment: Reactivation of HIV-1 infected in human Jurkat cells at 1 uM measured after 7 days by FACS analysis relative to control; assay type: functional; settings: time 7 day
How it was run: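 E4 Jurkat cells carrying latent d2EGFP HIV-1, infected with shRNA or CRISPR-Cas9 lentivirus. Seven days post-infection, stimulated overnight with SAHA (1 µM), anti-CD3 (0.125 µg/ml) plus anti-CD28 (1 µg/ml), or TNF-α (1 ng/ml). d2EGFP-positive cells quantified by FACS. Three separate experiments, SEM.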

[8] = tested on: Human immunodeficiency virus 1; experiment: Antiviral activity against HIV-1 in human Jurkat T cells assessed as reduction GFP positive cells at 1 uM for 18 hrs; assay type: functional, organism-based
How it was run: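 Jurkat E6 cells pretreated overnight with inhibitor (5 µM; DZNep 5 or 10 µM; phenelzine 250 µM), washed twice with PBS, then spinoculated with VSV-G-pseudotyped HIV-1 (d2EGFP-Nef). Three days later, silent proviruses induced with 1 µM SAHA for 18 h. d2EGFP measured by FACS. Relative silencing is the % silent virus (SAHA-stimulated minus untreated GFP+), divided by scrambled/untreated control. Two independent experiments, SEM.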

[9] = tested on: Human immunodeficiency virus 1; experiment: Reactivation of HIV-1 latent proviruses in Th17 resting memory T cells by measuring pSer175 CDK9 level treated at 1 uM for 96 hrs by FACS analysis (reference value: 1.07%); assay type: functional; how it was run: as §2
[10] = tested on: Human immunodeficiency virus 1; experiment: Reactivation of HIV-1 latent proviruses in Th17 resting memory T cells by measuring pSer175 CDK9 level treated at 10 nM for 96 hrs by FACS analysis (reference value: 1.07%); assay type: functional
[11] = tested on: Human immunodeficiency virus 1; experiment: Reactivation of HIV-1 latent proviruses in Th17 resting memory T cells after PRC2 KD infected with vesicular stomatitis virus G-pseudotyped HIV-1 at 100 nM by FACS analysis relative to control; assay type: functional
How it was run: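 Th17 cells were pretreated with 100 nM compound for 72 h, then infected with VSV-G-pseudotyped HIV-1 and cultured under low-cytokine conditions to force quiescence, with drug replenished every 72 h. On day 26 the drug was washed out and cells were induced with CD3/CD28 beads, IL-15 (50 ng/ml) or ConA (5 µg/ml). Nef and pSer175-CDK9 were read by FACS against DMSO-pretreated cells.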

[12] = tested on: Human immunodeficiency virus 1; experiment: Reactivation of HIV-1 latent proviruses in Th17 resting memory T cells by measuring pSer175 CDK9 level treated at 100 nM for 96 hrs by FACS analysis (reference value: 1.07%); assay type: functional
[13] = tested on: Human immunodeficiency virus 1; experiment: Reactivation of HIV-1 latent proviruses in Th17 resting memory T cells by measuring pSer175 CDK9 level treated at 1 uM for 96 hrs by FACS analysis (reference value: 1.59%); assay type: functional; how it was run: as §2
[14] = tested on: Human immunodeficiency virus 1; experiment: Reactivation of HIV-1 latent proviruses in Th17 resting memory T cells by measuring pSer175 CDK9 level treated at 10 nM for 96 hrs by FACS analysis (reference value: 1.59%); assay type: functional
[15] = tested on: Human immunodeficiency virus 1; experiment: Reactivation of HIV-1 latent proviruses in Th17 resting memory T cells by measuring pSer175 CDK9 level treated at 100 nM for 96 hrs by FACS analysis (reference value: 1.59%); assay type: functional; how it was run: as §2

CCN(c1cc(-c2ccc(CN3CCOCC3)cc2)cc(C(=O)NCc2c(C)cc(C)[nH]c2=O)c1C)C1CCOCC1 [TAZEMETOSTAT]
Activity [1]: 40%
Activity [2]: 20%
Activity [3]: ~10%
Activity [4]: 16.28%
Activity [5]: 29.17%
Activity [6]: 27.81%

O=C(CCCCCCC(=O)Nc1ccccc1)NO [VORINOSTAT]
Activity [7]: ~30%
Activity [8]: Active

CCCc1cc(C)[nH]c(=O)c1CNC(=O)c1cc(-c2ccnc(N3CCN(C)CC3)c2)cc2c1cnn2C(C)C
Activity [9]: 29.11%
Activity [10]: 22.31%
Activity [1]: 27%
Activity [2]: 20%
Activity [11]: 24.15%
Activity [12]: 24.13%
Activity [3]: ~8%

COc1cc2c(NC3CCN(C(C)C)CC3)nc(C3CCCCC3)nc2cc1OCCCN1CCCC1
Activity [13]: 34.92%
Activity [1]: 22%
Activity [2]: 35%
Activity [3]: ~4%
Activity [14]: 22.84%
Activity [15]: 32.18%
